ChEMBL document CHEMBL1136923, “Highly potent, orally available anti-inflammatory broad-spectrum chemokine inhibitors” (J Med Chem, 2009)

Legend:
[1] = molecular target: C-X-C chemokine receptor type 4 (Homo sapiens) (UniProt P61073); assay: Antagonist activity at CXCR4 in human THP1 cells assessed as inhibition of CXCL12-induced chemotaxis at 10 nM after 2 hrs by microtiter format trans-well migration assay; assay type: functional, cell-based; settings: THP-1
How it was run: (§1)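 Microtiter trans-well migration assay in Gey's balanced salt solution with 1 mg/mL endotoxin-free BSA, no fetal calf serum. Migration ran 2 h at 37 °C. Compounds dissolved in DMSO and added to both top and bottom compartments, final DMSO 1%.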

[2] = molecular target: T1, C-C chemokine receptor type 1 (Homo sapiens) (UniProt P32246); assay: Antagonist activity at CCR1 in human THP1 cells assessed as inhibition of CCL3-induced chemotaxis at 0.1 nM after 2 hrs by microtiter format trans-well migration assay; assay type: functional, cell-based; settings: THP-1; how it was run: as §1
T1 sequence (whole entry): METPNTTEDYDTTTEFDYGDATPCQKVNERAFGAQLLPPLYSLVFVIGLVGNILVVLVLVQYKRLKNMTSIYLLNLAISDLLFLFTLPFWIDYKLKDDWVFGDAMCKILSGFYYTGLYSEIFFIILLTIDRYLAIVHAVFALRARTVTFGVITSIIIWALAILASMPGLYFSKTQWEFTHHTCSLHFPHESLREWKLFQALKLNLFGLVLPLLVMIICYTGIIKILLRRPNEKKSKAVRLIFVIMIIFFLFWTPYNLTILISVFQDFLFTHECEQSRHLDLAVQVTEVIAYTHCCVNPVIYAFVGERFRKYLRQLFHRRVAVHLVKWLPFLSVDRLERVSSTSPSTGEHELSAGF

THP-1 [3] = assay: Toxicity in human THP1 cells assessed as change in cell size at 1000 nM by forward scatter flow cytometry relative to control; assay type: cell-based; settings: thp-1, 1 µM
Mus musculus [4] = assay: Antiinflammatory activity in mouse assessed as inhibition of LPS-induced TNFalpha upregulation at 0.0025 mg, sc measured 2 hrs after LPS challenge; assay type: functional
How it was run: (§2)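 Murine sublethal endotoxemia: LPS given intraperitoneally, with serum TNF-α measured 2 h after the LPS injection as the end point. Compound was given subcutaneously or orally. Vehicle was 0.6% DMSO and 1% carboxymethylcellulose (final concentrations) in sterile water. Effect is reported as % relative to control.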

[5] = molecular target: C-C chemokine receptor type 2 (Homo sapiens) (UniProt P41597); assay: Antagonist activity at CCR2 in human THP1 cells assessed as inhibition of CCL2-induced chemotaxis at 1 nM after 2 hrs by microtiter format trans-well migration assay; assay type: functional, cell-based; settings: THP-1; how it was run: as §1
Sequence of C-C chemokine receptor type 2 (Homo sapiens) (P41597 whole entry, looked up): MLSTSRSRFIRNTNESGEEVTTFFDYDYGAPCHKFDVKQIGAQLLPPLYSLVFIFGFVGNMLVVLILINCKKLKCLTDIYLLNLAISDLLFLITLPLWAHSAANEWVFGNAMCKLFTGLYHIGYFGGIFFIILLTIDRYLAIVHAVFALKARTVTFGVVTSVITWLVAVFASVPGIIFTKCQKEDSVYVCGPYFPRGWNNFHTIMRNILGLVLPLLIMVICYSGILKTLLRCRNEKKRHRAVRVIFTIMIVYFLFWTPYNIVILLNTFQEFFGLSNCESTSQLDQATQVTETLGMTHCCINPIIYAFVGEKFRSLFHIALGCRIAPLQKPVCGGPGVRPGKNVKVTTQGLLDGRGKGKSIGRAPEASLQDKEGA

THP-1 [6] = assay: Endogenous chemoattractant activity at human THP1 cells assessed as cell migration at 0.1 nM after 2 hrs by microtiter format trans-well migration assay; assay type: functional
[7] = molecular target: C-C chemokine receptor type 5 (Homo sapiens) (UniProt P51681); assay: Antagonist activity at CCR5 in human THP1 cells assessed as inhibition of CCL5-induced chemotaxis at 0.1 nM after 2 hrs by microtiter format trans-well migration assay; assay type: functional, cell-based; settings: THP-1; how it was run: as §1
Sequence of C-C chemokine receptor type 5 (Homo sapiens) (P51681 whole entry, looked up): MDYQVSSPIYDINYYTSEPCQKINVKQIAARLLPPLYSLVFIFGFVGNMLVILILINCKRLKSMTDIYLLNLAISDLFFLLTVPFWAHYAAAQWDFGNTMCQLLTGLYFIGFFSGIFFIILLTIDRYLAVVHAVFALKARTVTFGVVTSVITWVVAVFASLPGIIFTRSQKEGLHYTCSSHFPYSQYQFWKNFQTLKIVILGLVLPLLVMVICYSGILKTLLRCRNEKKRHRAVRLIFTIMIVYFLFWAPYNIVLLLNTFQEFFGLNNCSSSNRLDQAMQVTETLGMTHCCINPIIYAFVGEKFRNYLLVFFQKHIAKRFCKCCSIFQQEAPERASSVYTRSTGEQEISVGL

[8] = Antagonist activity at Interleukin-8 receptor in human PMNC assessed as inhibition of CXCL8-induced chemotaxis at 100 nM after 2 hrs by microtiter format trans-well migration assay; assay type: functional; how it was run: as §1
Mus musculus [9] = assay: Antiinflammatory activity in mouse assessed as inhibition of LPS-induced TNFalpha upregulation at 0.00075 mg, sc measured 2 hrs after LPS challenge; assay type: functional
How it was run: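 Murine sublethal endotoxemia: LPS given intraperitoneally, serum TNF-α measured 2 h after LPS injection. Compound vehicle 0.6% DMSO plus 1% carboxymethylcellulose (final concentrations) in sterile water.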

Mus musculus [10] = assay: Antiinflammatory activity in mouse assessed as inhibition of LPS-induced TNFalpha upregulation at 0.075 mg, sc measured 2 hrs after LPS challenge; assay type: functional; how it was run: as §2
[11] = molecular target: C-C chemokine receptor type 5 (Homo sapiens) (UniProt P51681); assay: Antagonist activity at CCR5 in human THP1 cells assessed as inhibition of CCL5-induced chemotaxis at 1000 nM after 2 hrs by microtiter format trans-well migration assay; assay type: functional, cell-based; settings: THP-1; how it was run: as §1
[12] = molecular target: T2, C5a anaphylatoxin chemotactic receptor 1 (Homo sapiens) (UniProt P21730); assay: Antagonist activity at C5a receptor in human PMNC assessed as inhibition of C5a-induced chemotaxis at 100 nM after 2 hrs by microtiter format trans-well migration assay; assay type: functional; how it was run: as §1
T2 sequence (whole entry): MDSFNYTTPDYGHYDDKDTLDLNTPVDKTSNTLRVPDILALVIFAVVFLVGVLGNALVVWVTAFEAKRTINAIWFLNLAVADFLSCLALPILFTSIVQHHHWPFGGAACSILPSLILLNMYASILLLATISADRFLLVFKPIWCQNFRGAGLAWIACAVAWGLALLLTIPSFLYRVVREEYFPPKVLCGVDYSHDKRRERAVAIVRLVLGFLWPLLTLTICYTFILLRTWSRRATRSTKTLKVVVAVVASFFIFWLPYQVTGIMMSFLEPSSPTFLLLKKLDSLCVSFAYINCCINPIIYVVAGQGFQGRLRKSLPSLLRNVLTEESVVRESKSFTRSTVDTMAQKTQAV

[13] = molecular target: T2, C5a anaphylatoxin chemotactic receptor 1 (Homo sapiens); assay: Antagonist activity at C5a receptor in human PMNC assessed as inhibition of C5a-induced chemotaxis at 10 nM after 2 hrs by microtiter format trans-well migration assay; assay type: functional; how it was run: as §1
THP-1 [14] = assay: Endogenous chemoattractant activity at human THP1 cells assessed as cell migration at 1 nM after 2 hrs by microtiter format trans-well migration assay; assay type: functional
Mus musculus [15] = assay: Antiinflammatory activity in mouse assessed as inhibition of LPS-induced TNFalpha upregulation at 0.025 ug, sc measured 2 hrs after LPS challenge; assay type: functional; how it was run: as §2
[16] = molecular target: C-C chemokine receptor type 5 (Homo sapiens) (UniProt P51681); assay: Antagonist activity at CCR5 in human THP1 cells assessed as inhibition of CCL5-induced chemotaxis at 100 nM after 2 hrs by microtiter format trans-well migration assay; assay type: functional, cell-based; settings: THP-1; how it was run: as §1
[17] = molecular target: C-C chemokine receptor type 2 (Homo sapiens) (UniProt P41597); assay: Antagonist activity at CCR2 in human THP1 cells assessed as inhibition of CCL2-induced chemotaxis at 100 nM after 2 hrs by microtiter format trans-well migration assay; assay type: functional, cell-based; settings: THP-1; how it was run: as §1
Mus musculus [18] = assay: Antiinflammatory activity in mouse assessed as inhibition of LPS-induced TNFalpha upregulation at 0.0075 mg, po measured 2 hrs after LPS challenge; assay type: functional; how it was run: as §2
Mus musculus [19] = assay: Antiinflammatory activity in mouse assessed as inhibition of LPS-induced TNFalpha upregulation at 0.075 mg, po measured 2 hrs after LPS challenge; assay type: functional; how it was run: as §2
[20] = Fractional bioavailability in Sprague-Dawley rat at 3 mg/kg, po administered as single dose; assay type: ADME, organism-based; settings: in vivo
How it was run: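 Male Sprague-Dawley rats, three per compound, receive a single oral dose by gavage in 1% carboxymethylcellulose in 0.9% saline, with food and water ad libitum. Plasma is sampled from 5 to 480 min and drug is quantified by positive-mode LC/MS/MS after acetonitrile/formic acid extraction. The lower limit of quantitation is about 2 ng/mL. Exposure is AUC(0→t) by the linear/log trapezoidal rule, and F is oral fractional bioavailability.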

THP-1 [21] = assay: Cytotoxicity against human THP1 cells up to 100 uM by trypan blue exclusion assay; assay type: cell-based
Mus musculus [22] = assay: Antiinflammatory activity in mouse assessed as inhibition of LPS-induced TNFalpha upregulation at 830 pg, sc measured 2 hrs after LPS challenge; assay type: functional
How it was run: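 Murine sublethal LPS endotoxemia screen. LPS is injected intraperitoneally and serum TNF-α is measured 2 h later as the end point. Compound is given subcutaneously or orally in a vehicle of 0.6% DMSO plus 1% carboxymethylcellulose (final concentrations) in sterile water. Values are % relative to control.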

Sequence of C-X-C chemokine receptor type 4 (Homo sapiens) (P61073 whole entry): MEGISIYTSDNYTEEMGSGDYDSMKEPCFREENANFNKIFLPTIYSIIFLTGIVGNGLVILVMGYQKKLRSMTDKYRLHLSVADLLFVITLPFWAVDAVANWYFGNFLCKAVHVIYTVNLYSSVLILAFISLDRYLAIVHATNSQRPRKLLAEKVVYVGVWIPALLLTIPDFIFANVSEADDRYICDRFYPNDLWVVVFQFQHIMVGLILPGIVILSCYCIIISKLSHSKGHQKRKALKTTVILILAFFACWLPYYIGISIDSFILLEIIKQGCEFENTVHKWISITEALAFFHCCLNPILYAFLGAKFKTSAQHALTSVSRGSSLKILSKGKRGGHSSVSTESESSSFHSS

inhibition [1]: 107%
inhibition [2]: 43%
inhibition [5]: 81%
inhibition [7]: 16.5%
inhibition [11]: 100%
inhibition [16]: 92.5%
inhibition [17]: 93%
bioavailability [20]: 16%
Compound: CCCCCCCCCCC(C)(C)C(=O)N[C@H]1CCCCNC1=O
fold change (FC) (THP-1 [3]): 1.05
inhibition (INH) (Mus musculus [4]): 57%
Activity (THP-1 [6]): 2556%
inhibition at 0.1 µM [8]: 128%
inhibition (INH) (Mus musculus [9]): 57%
inhibition (INH) (Mus musculus [10]): 66%
inhibition [12]: 16%
inhibition [13]: -3%
Activity (THP-1 [14]): 4335%
inhibition (INH) (Mus musculus [15]): 67%
inhibition (INH) (Mus musculus [18]): 12%
inhibition (INH) (Mus musculus [19]): 80%
Activity (THP-1 [21]): Non-toxic
inhibition (INH) (Mus musculus [22]): 18%
